Screens deposited in PubChem BioAssay by several laboratories.
Hits are enriched below; roughly 1.9% of the tested compounds scored in any of these assays.
ADAM17 inh: inhibitors of human ADAM17. P78536. recombinant ADAM17, EDANS/DABCYL FRET peptide cleavage. inhibition, % at 6.95 µM. 370,000 compounds, 0.83% hits;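 active means inhibition above the mean of compounds lying between control limits plus 3 SD, set per campaign, cut at about 8.5% in these data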
ADAM10 inh: inhibits human ADAM10; inhibition, % at 7 µM; AID 720582; recombinant ADAM10, EDANS/DABCYL FRET peptide cleavage, 3 h; 370,000 compounds, 0.62% hits;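 active means inhibition above a per-campaign cutoff equal to the mean of compounds falling between control-based bounds plus 3 SD, cut at about 20% in these data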
Target sequence (O14672 214-748 limits assumed): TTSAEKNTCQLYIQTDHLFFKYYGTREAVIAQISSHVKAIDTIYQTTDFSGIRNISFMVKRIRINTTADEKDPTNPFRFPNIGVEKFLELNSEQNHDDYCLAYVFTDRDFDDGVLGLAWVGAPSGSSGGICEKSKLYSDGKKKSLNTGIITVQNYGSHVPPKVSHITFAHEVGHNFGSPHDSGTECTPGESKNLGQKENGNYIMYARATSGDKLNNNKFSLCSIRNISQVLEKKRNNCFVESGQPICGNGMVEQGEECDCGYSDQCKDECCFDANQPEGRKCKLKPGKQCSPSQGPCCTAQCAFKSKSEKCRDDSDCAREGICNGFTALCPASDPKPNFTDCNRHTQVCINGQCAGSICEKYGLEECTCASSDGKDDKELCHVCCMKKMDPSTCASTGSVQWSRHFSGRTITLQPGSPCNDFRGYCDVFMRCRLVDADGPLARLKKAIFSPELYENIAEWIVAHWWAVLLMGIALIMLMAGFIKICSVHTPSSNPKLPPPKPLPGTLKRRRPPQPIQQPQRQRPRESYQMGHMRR
SENP1 inh: inhibitors of human SENP1 SUMO protease catalytic domain. recombinant SENP1 catalytic domain, CyPet-SUMO1-YPet FRET cleavage. inhibition, % at 10 µM. 360,000 compounds, 0.21% hits. AID 624204;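 active means inhibition at least 30% at 10 µM, raw YFP signal under a set limit, fluorescence ratio 0.5 to 1.5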
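Controls: no-enzyme wells low, DMSO-plus-enzyme wells high control. Test system: human recombinant His6-tagged SENP1 catalytic domain enzyme. Reagent: SFCypet-SUMO1-SFYpet FRET protein substrate, 25 nM final. Doses: one dose per compound, 10 µM, 0.5% DMSO. Detection: FRET, CFP and YFP emission. Timing: 50 min reaction at room temperature.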
FAS-TE inh: inhibitors of human fatty acid synthase thioesterase domain | P49327 | recombinant FAS-TE, OMFH fluorogenic substrate, fluorescence endpoint | inhibition, % at 15 µM | 360,000 compounds, 0.67% hits | AID 602261;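 active means compounds whose normalised, plate-corrected inhibition of enzyme fluorescence in the single-dose primary screen is 50% or more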
FAS-TE conf: FAS thioesterase (human) inhibition, confirmation; shares compounds with FAS-TE inh; recombinant FAS-TE, OMFH fluorogenic substrate, fluorescence; inhibition, % at 15 µM; 2,300 compounds, 45% hits; AID 624325;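 active means compounds inhibiting the enzyme by at least 50% at 15 µM in any one of the replicates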
Of the large screens only hits and unclear results are named; the others gave an inactive call (follow-up assays come after a bar, where shown).

Cc1ccc(-c2c(C(=O)N(C)Cc3ccccc3)oc(=O)c3ccccc23)cc1	FAS-TE inh 53.6 | FAS-TE conf 51.1
CCOC(=O)C1CCN(C(=O)c2ccc3c(=O)n4nc(Nc5ccccc5OC)sc4nc3c2)CC1	FAS-TE inh 54 | FAS-TE conf 59
CC(C)(C)C(=O)c1c(N)[nH]c(C(=O)c2ccccc2)c1-c1ccc([N+](=O)[O-])cc1	none (no result: SENP1 inh, FAS-TE inh)
Cc1ccc(NC(=O)c2ccc(CS(=O)(=O)Cc3ccccc3C)o2)cc1C	none (no result: SENP1 inh, FAS-TE inh)
O=C(NCc1ccccc1)/C(=C\c1cccc([N+](=O)[O-])c1)NC(=O)c1ccco1	FAS-TE inh 68.0 | FAS-TE conf 76.2
Cc1ccc(O)c(C(=O)c2cc(C#N)c(=O)n(-c3c(C)n(C)n(-c4ccccc4)c3=O)c2)c1	none
COc1ccc(NC(=O)Nc2cccc3c2O[C@H](CN(C)C(=O)NC2CCCCC2)[C@@H](C)CN([C@H](C)CO)C3=O)cc1	FAS-TE inh 78 | FAS-TE conf 71
O=C(Cc1noc2ccccc12)Nc1ccc(Cl)cc1	none
c1ccc(Nc2nc(N3CCOCC3)nc(N3CCOCC3)n2)cc1	none
Cc1ccc2nc(NC(=O)C3CCN(S(=O)(=O)c4cccs4)CC3)sc2c1	ADAM10 inh 21, FAS-TE inh 68 | FAS-TE conf inactive
Cc1nn(Cc2ccc([N+](=O)[O-])cc2)c(=O)n1N(C)c1ncc(C(F)(F)F)cc1Cl	FAS-TE inh 79.0 | FAS-TE conf 65.2
CC[C@]1(c2cccc(C)c2)C(=O)N(C(=O)OC)N1C(=O)OC	FAS-TE inh 62.4 | FAS-TE conf 59.0
COc1ccccc1N1CCN(C(=O)C(C)NC(=O)c2cccc([N+](=O)[O-])c2)CC1 (configuration not stated)	FAS-TE inh 80.4 | FAS-TE conf 85.8
O=C(Nc1cnn(C23CC4CC(CC(C4)C2)C3)c1)c1cnn2c(C(F)(F)F)cc(-c3ccco3)nc12	FAS-TE inh 61 | FAS-TE conf inactive
CCc1ccc(NS(=O)(=O)c2cc3c(cc2C)n(C)c(=O)c(=O)n3C)cc1	FAS-TE inh 74.1 | FAS-TE conf 82.5
Cc1nn(-c2ccccc2)c(N2CCCC2)c1/C=N/NC(=O)c1cccc(S(=O)(=O)Nc2ccc(Cl)cc2)c1	FAS-TE inh 50 | FAS-TE conf inactive
COC(=O)[C@H](C)N(CCc1cn(Cc2ccccc2)nn1)S(=O)(=O)c1ccccc1Br	none (no result: SENP1 inh, FAS-TE inh)
CN(CC(=O)Nc1ccc(Cl)c(C(F)(F)F)c1)C(=O)C1CC(=O)N(C2CCCC2)C1 (configuration not stated)	none
COc1ccc(C2(CNC(=O)c3cccc([N+](=O)[O-])c3)CCCCC2)cc1OC	FAS-TE inh 51.1 | FAS-TE conf 69.8
CCN(Cc1ccccc1)c1ccc(N=Nc2nn(C)c(C)c2[N+](=O)[O-])cc1	FAS-TE inh 52.4 | FAS-TE conf 36.3
CCn1cc(C(=O)O)c(=O)c2cc(F)c(N3CCN(C(=S)Nc4ccccc4OC)CC3)cc21	none
CCCC#C/C(CCC)=C1\c2ccccc2C(=O)N1c1ccccc1	none (no result: SENP1 inh, FAS-TE inh)
COc1ccc(-c2noc(C3CCCN(C(=O)Nc4cc(C)cc(C)c4)C3)n2)cc1 (configuration not stated)	none (no result: SENP1 inh, FAS-TE inh)
CCCCCCn1cc(CN2CC=CS2(=O)=O)nn1	none (no result: SENP1 inh, FAS-TE inh)
C[C@]12C(=O)N(c3ccccc3)C(=O)N1[C@H]1c3ccccc3OC[C@@H]1[C@H]2c1ccccc1	FAS-TE inh 79.1 | FAS-TE conf inactive
CS(=O)(=O)N1CCC[C@]2(CC[C@H](CCC#N)O2)C1	none (no result: SENP1 inh, FAS-TE inh)
CC(C)(C)n1ncc2c(=O)n(Cc3cc(F)c(Cl)cc3Cl)cnc21	FAS-TE inh 52 | FAS-TE conf inactive
CCOc1ccc(CCNC(=O)c2cc3ccsc3n2C)cc1OCC	none (no result: SENP1 inh, FAS-TE inh)
N#CC(C#N)=C1C=C2C=C(N3CCOCC3)CCC2CC1 (configuration not stated)	none
Cc1cc(C)n2c(NC3CCCCC3)c(-c3ccc(F)cc3)nc2n1	none
CC1CCN(S(=O)(=O)c2ccc3c(c2)c(=O)c(C(=O)NCc2cccs2)cn3C)CC1	FAS-TE inh 65.0 | FAS-TE conf inactive
Cc1ccc(C(=O)N/C(=C\c2cccc([N+](=O)[O-])c2)C(=O)Nc2cccc(C(=O)O)c2)cc1	FAS-TE inh 55.3 | FAS-TE conf 59.8
CN(CCCOC(=O)c1cc2ccccc2o1)C1CN(Cc2cn(Cc3ccc([N+](=O)[O-])cc3)nn2)S(=O)(=O)C1 (configuration not stated)	none (no result: SENP1 inh, FAS-TE inh)
COc1ccc(NC(=O)Cc2csc(NC(=O)Nc3ccccc3OC)n2)c(OC)c1	none
COC(=O)[C@]12C[C@H](CC(=O)NCc3ccccc3)C(=O)N(Cc3cccc4ccccc34)C1=C[C@H](C(C)(C)C)O[C@@H]2C	none (no result: SENP1 inh, FAS-TE inh)
Cc1cccc(OCc2nnc(SCC(=O)N3c4ccccc4CCc4ccccc43)o2)c1	none
Cc1cccc(-c2cccc3c4c([nH]c23)[C@@H]2C[C@H](N(C)C(=O)Nc3ccccc3)[C@H]([C@H](C)O)CN2CC4)c1	none (no result: SENP1 inh, FAS-TE inh)
CC1CC(C)CN(C(=O)COC(=O)c2cc([N+](=O)[O-])ccc2N2CCOCC2)C1 (configuration not stated)	FAS-TE inh 82.9 | FAS-TE conf 80.7
C[C@]12C(=O)N(c3ccc(Br)cc3)C(=O)N1[C@H]1c3ccccc3OC[C@@H]1[C@H]2c1ccccc1	FAS-TE inh 85.1 | FAS-TE conf inactive
CN(CC(=O)Nc1ccc(Cl)c(C(F)(F)F)c1)C(=O)C1CC(=O)N(c2ccc3c(c2)OCCO3)C1 (configuration not stated)	FAS-TE inh 54 | FAS-TE conf 27
O=c1c2sc3nc(N4CCOCC4)c4c(c3c2ncn1-c1ccccc1)CCCC4	none
C[C@]12C(=O)N(c3cccc(Cl)c3)C(=O)N1[C@@H]1c3ccccc3OC[C@@H]1[C@H]2c1ccccc1	FAS-TE inh 57.9 | FAS-TE conf inactive
N#C/C(=C\c1ccc(OCc2ccc(Cl)cc2)cc1)C(=O)Nc1cccc(C(=O)O)c1	FAS-TE inh 53 | FAS-TE conf inactive
CCOC1=C2[C@H](c3ccccc3)N(S(=O)(=O)c3ccc(C)cc3)[C@H](C(C)C)[C@H]2n2c(=O)n(-c3ccccc3)c(=O)n2C1	FAS-TE inh 60.5 | FAS-TE conf inactive
O=C(OCCN1CCN(C2CN(Cc3cn(Cc4ccccc4F)nn3)S(=O)(=O)C2)CC1)c1cc2ccccc2o1 (configuration not stated)	none (no result: SENP1 inh, FAS-TE inh)
CCN(CC)S(=O)(=O)c1ccc(NC(=O)c2cccs2)cc1	none
COc1ccccc1OCC(=O)Nc1oc(-c2ccccc2)c(-c2ccccc2)c1C#N	none
CC(C)(C)OC(=O)NCCc1nnc(S(=O)(=O)Cc2ccc(Cl)cc2Cl)o1	FAS-TE inh 64 | FAS-TE conf 67
CCCCCN1CCCCC(NC(=O)c2ccc3ccccc3c2)C1=O (configuration not stated)	none (no result: SENP1 inh, FAS-TE inh)
